Screens as filed in PubChem.
KCNK9 inh – KCNK9 potassium channel inhibitors, primary screen, HEK293 cells, thallium flux | FluxOR thallium flux fluorescence; stronger effect = lower value | Potassium channel subfamily K member 9 (Homo sapiens), Q9NPC2 | AID 488922, 2010 | B-score at 10 µM | 310,000 tested, 1.2% active;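 active = ratio B-score over 3 SD below the library mean, with starting fluorescence within 5 SD of its mean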;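 also: negative B-score means less thallium flux so channel inhibition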
KCNK3 block – human KCNK3 channel inhibitors, primary screen, CHO cells, FluxOR thallium flux, B-score. Potassium channel subfamily K member 3 (Homo sapiens), O14649. FluxOR fluorescence; stronger effect = lower value. 340,000 tested, 0.84% active. B-score at 10 µM;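 active = B-score under library mean minus 4 SD, starting fluorescence ratio at most library mean plus 5 SD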;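 also: more negative B-score means stronger inhibition of thallium flux through KCNK3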
KCNQ1 pot – potentiators or activators of KCNQ1 channel, primary screen, cell-based, thallium flux, high-throughput; 310,000 tested, 0.35% active; B-score at 10 µM; CHO-K1 KCNQ1, thallium flux FluxOR fluorescence; stronger effect = higher value; AID 2648, 2010; Potassium voltage-gated channel subfamily KQT member 1 (Homo sapiens), P51787;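 active = fluorescence ratio B-score, a plate-corrected score, at least three library SD, with initial intensity B-score within 5 SD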
Target sequence (P51787 whole entry, looked up): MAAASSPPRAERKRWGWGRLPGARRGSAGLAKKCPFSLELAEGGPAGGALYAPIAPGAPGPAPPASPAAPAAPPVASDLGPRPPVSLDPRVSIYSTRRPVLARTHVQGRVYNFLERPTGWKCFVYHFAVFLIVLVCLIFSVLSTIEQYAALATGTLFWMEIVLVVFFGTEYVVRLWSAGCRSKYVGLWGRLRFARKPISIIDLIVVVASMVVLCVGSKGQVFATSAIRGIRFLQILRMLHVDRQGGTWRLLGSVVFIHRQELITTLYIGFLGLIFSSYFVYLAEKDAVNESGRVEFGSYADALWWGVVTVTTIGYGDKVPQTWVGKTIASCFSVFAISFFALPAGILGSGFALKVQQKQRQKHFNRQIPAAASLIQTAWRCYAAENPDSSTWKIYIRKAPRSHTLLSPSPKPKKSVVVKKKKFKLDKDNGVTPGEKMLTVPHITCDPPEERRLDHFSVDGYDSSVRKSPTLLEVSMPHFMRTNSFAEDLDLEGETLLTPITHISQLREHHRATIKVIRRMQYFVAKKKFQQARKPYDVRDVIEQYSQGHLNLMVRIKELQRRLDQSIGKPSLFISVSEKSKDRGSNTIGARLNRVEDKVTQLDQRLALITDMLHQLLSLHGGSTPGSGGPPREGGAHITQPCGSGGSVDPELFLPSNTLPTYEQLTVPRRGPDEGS
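Material: CHO-K1 cells stably expressing KCNQ1. Medium: assay buffer for compound exposure, DMSO matched across wells. Reagent: K+/Tl+ depolarizing stimulus. Compound dosing: single-concentration screen. Times: 37 °C overnight plating, 90-min dark dye load, 20-min compound pretreatment. Technique: FluxOR Tl+ flux fluorescence.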
KCNQ1 inh – inhibitors of human KCNQ1 channel, primary screen, cell-based, thallium flux, high-throughput | CHO-K1 KCNQ1, FluxOR thallium flux fluorescence; stronger effect = higher value | AID 2642, 2010 | B-score at 10 µM | 310,000 tested, 1.3% active;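 active = compounds whose thallium flux B-score, printed positive for inhibition, exceeds three library SD while starting fluorescence stays within three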;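 also: channel opened by potassium depolarization with thallium stimulus after 20 min compound exposure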
Kir21 inh – inhibitors of mouse Kir2.1 inward-rectifier potassium channel. HEK293-Kir2.1, FluxOR thallium flux fluorescence; stronger effect = lower value. B-score at 10 µM. 310,000 tested, 0.85% active. Inward rectifier potassium channel 2 (Mus musculus), P35561;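 active = fluorescence ratio B-score at or below minus 3 SD of library scores, with starting-brightness B-score within 2 SD, cut at about -4.2 in these data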;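 also: channel flux triggered by added potassium and thallium sulfate stimulus; B-score of peak minus minimum fluorescence over baseline after thallium stimulus; more negative B-score means stronger Kir2.1 block with less thallium influx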
hERG rescue – hERG rescue from dofetilide block, primary screen, cell-based, CHO-hERG, FluxOR thallium flux, dofetilide IC70; Voltage-gated inwardly rectifying potassium channel KCNH2 (Homo sapiens), Q12809; dofetilide IC70 present; activation (rescue from dofetilide block), less the hit threshold, % at 10 µM; 310,000 tested, 0.51% active; AID 1511, 2009;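 active = activation above the mean of controls blocked by dofetilide plus 5 SD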;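 also: thallium influx through hERG after potassium depolarization seen as dye fluorescence rise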
KCNK3 confirm – retest of human KCNK3 channel inhibitors, confirmation, CHO cells, FluxOR thallium flux, triplicate; 2,400 tested, 99% active; FluxOR fluorescence; 0% buffer, 100% carvedilol maximal block; shares compounds with KCNK3 block; ratio percent of control, % at 10 µM;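 active = ratio percent of control, averaged over triplicates, above buffer control mean plus 5 SD, cut at about 64% in these data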;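 also: ratio is the fluorescence rise from min to max over baseline after thallium stimulus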
KCNK3 noninduced – thallium flux inhibition in non-induced cells, primary screen, counter-screen for KCNK3 inhibitor project, cell-based, non-induced KCNK3 line, FluxOR thallium, triplicate; 2,400 tested, 40% active; AID 651747, 2012; shares compounds with KCNK3 block; thallium flux ratio (lower = more inhibition) at 10 µM; non-induced KCNK3 parental cells; stronger effect = lower value;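 active = thallium flux ratio, averaged over three wells, more than 5 SD below the buffer control mean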;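 also: host cells are CHO cells without KCNK3 induction; ratio is peak minus trough fluorescence over baseline then normalized to buffer controls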
An asterisk follows results filed as active; i = inactive; . = no result given. Sampled rows, rich in hits. Any-hit rate of the full collection: about 3.7%.

SMILES	KCNK9 inh	KCNK3 block	KCNQ1 pot	KCNQ1 inh	Kir21 inh	hERG rescue	KCNK3 confirm	KCNK3 noninduced
CCc1ncc(CN2CCCC(C(=O)Nc3cccc(-c4cccc(C)c4)c3)C2)cn1 (stereo not drawn)	i	-11*	i	i	0.04	-13	115*	0.15*
C=C(C)COc1ccc(-c2[nH]ncc2-c2ccccc2OC)c(O)c1	i	-9*	i	i	0.77	-9	96*	i
CN(Cc1ccc(Cl)s1)C(=O)CNC(=O)CNC(=O)c1ccc(Cl)cc1Cl	.	i	.	.	.	.	.	.
COc1cc(/C=C(\C#N)c2nc3ccccc3n2C)cc(OC)c1O	i	-9.4*	i	7*	-4.5	-18	118*	0.15*
COc1ccc(C(C)=O)cc1COC(=O)CNC(=O)c1ccc(F)cc1	i	i	i	i	-0.54	-4	.	.
CN1CCSc2ccc(C(=O)NCc3cccc(Br)c3)cc21	i	-14*	i	i	0.24	-14	120*	0.16*
CN(Cc1ccno1)Cc1cn(C)nc1-c1ccc(Oc2ccccc2)cc1	i	-10*	i	i	-0.39	-18	91*	i
Cc1cccc(-c2noc(CN(C(=O)c3c(-c4ccccc4Cl)noc3C)C(C)C)n2)c1	.	-12*	.	.	.	.	113*	i
CN1CCN(C2Cc3cc(Cl)ccc3Sc3cc(F)ccc32)CC1 (stereo not drawn)	i	-10*	i	i	-3.2	-13	144*	i
CCOc1ccccc1C(=O)NCCCCNC(=O)c1ccccc1OCC	i	-9.8*	i	i	0.76	-13	94*	i
CCCCCCCCCCCCCCCC[n+]1cccc2ccccc21	.	i	.	.	.	.	.	.
O=C1CCC(C(=O)OC(C(=O)c2c[nH]c3ccccc23)c2ccccc2)=NN1 (stereo not drawn)	-8.7*	i	i	i	-0.75	-2	111*	i
CCOC(=O)C(Cc1ccc(OC)c([N+](=O)[O-])c1)NC(=O)CCC(=O)Nc1ccc(OC)cc1 (stereo not drawn)	i	i	i	i	-0.67	-2	.	.
O=C(c1ccccc1)c1ccc(Sc2ccc([N+](=O)[O-])cc2)cc1	i	-8.8*	i	i	-0.84	-20	115*	0.15*
CCOC(=O)C1=C(C)N=C2c3ccccc3C(=O)C2C1c1ccccc1 (stereo not drawn)	i	-8.9*	i	i	-0.04	-6	102*	i
Cn1c(=O)c(NC2CCCCC2)c2c3c(cccc31)C(=O)c1ccccc1-2	.	i	.	.	.	.	.	.
Cc1ccc(OC(=O)c2cccc(S(=O)(=O)N(C)C)c2)c(-n2nc3ccccc3n2)c1	-7.1*	i	i	i	1.2	-6	118*	i
CC1CCCC(C)N1S(=O)(=O)c1ccc(NC(=O)c2ccccc2C(=O)N2CCOCC2)cc1 (stereo not drawn)	i	-12*	i	i	-0.85	-9	91*	i
CN1CCN(C(c2ccccc2)c2ccc(Cl)cc2)CC1 (stereo not drawn)	.	i	.	.	.	.	.	.
COc1ccc2c(c1)c(CC(=O)NCc1cc([N+](=O)[O-])ccc1O)c(C)n2C(=O)c1ccc(Cl)cc1	i	-13*	i	11*	-0.17	-23	135*	0.11*
CNC(=S)N1N=C(c2cccs2)CC1c1ccc(F)cc1 (stereo not drawn)	i	i	i	i	0.22	-9	.	.
COCCC(=O)N1CCC(Oc2ccc(C(=O)NC3CCOC(C)(C)C3)cc2)CC1 (stereo not drawn)	i	i	i	i	0.04	-4	.	.
CNc1oc(Cc2cccc3ccccc23)nc1C#N	i	i	i	i	1	-13	.	.
Cc1cccc(C(=O)NN/C=C/C(=O)c2ccccc2)c1	i	-9.1*	i	i	0.02	-6	100*	i
Cc1ccc(-c2ccc(CCC(=O)O)n2-c2cccc(C(=O)O)c2)cc1	i	i	i	i	0.05	-2	.	.
SMILES	KCNK9 inh	KCNK3 block	KCNQ1 pot	KCNQ1 inh	Kir21 inh	hERG rescue	KCNK3 confirm	KCNK3 noninduced
CCCCC(=O)Nc1ccc(F)c(Cl)c1	i	i	i	i	0.44	-13	.	.
CCCOP(=O)(OCCC)C(Nc1ccc(C(C)C)cc1)c1ccc([N+](=O)[O-])cc1 (stereo not drawn)	i	-8.8*	i	i	1.2	-16	118*	0.16*
Cc1ccc(/C=C2\CCC3=C2OC(N)=C(C#N)C3c2ccc(C)cc2)cc1 (stereo not drawn)	i	i	i	i	-1.6	-18	.	.
Cc1sc2ncnc(N3CCC(C(=O)Nc4ccc(Br)cc4Br)CC3)c2c1C	i	-8.8*	i	i	-2.9	-10	113*	i
Cc1ccccc1NCN1C(=O)C2CCC(C)(C1=O)C2(C)C (stereo not drawn)	i	i	i	i	-0.39	-7	.	.
N/C(=N\OC(=O)Cc1ccccc1)c1cccnc1	i	i	i	i	0.02	-12	.	.
Cc1cn(CC(=O)N2CCN(c3ccccn3)CC2)c(=O)[nH]c1=O	.	i	.	.	.	.	.	.
COc1cc(NS(=O)(=O)c2ccc(NC(C)=O)cc2)nc(OC)n1	i	i	i	i	0.44	-12	.	.
C/C(=N\NC(=O)c1cccc(S(=O)(=O)N2CCOCC2)c1)c1ccc(C)cc1	.	i	.	.	.	.	.	.
COC(=O)c1cc(NC(=O)c2cc(-c3ccccc3Cl)oc2C(F)(F)F)ccc1N1CCOCC1	i	-11*	i	8*	-0.62	-13	84*	0.12*
CC1CCCCC1NC(=O)c1ccc2c(c1)[nH]c(=O)n2C1CCCC1 (stereo not drawn)	i	-9.5*	i	i	-1.3	-8	105*	i
Cc1noc(C)c1COc1ccccc1C(=O)NC1CCC(C)CC1 (stereo not drawn)	i	-10*	i	i	-1.5	-14	106*	i
